Experimental data as given in ChEMBL document CHEMBL1926656, “Cyclopeptide Alkaloids from Ziziphus apetala” (J Nat Prod, 2011).
Active and inactive are the calls of the source. The calls are words filed in the database; no cut-off is given here.

What was measured:
[1] = system: HeLa; test: Cytotoxicity against human HeLa cells; type: functional, cell-based
[2] = system: BGC-823; test: Cytotoxicity against human BGC823 cells; type: functional, cell-based
[3] = target: 11-beta-hydroxysteroid dehydrogenase 1 (Mus musculus, UniProt P50172); test: Inhibition of mouse 11beta-HSD1 expressed in human HEK293 cells assessed as conversion of [3H]cortisone to [3H]cortisol by scintillation proximity assay; type: cell-based
Chain of 11-beta-hydroxysteroid dehydrogenase 1 (Mus musculus, UniProt P50172) (P50172 whole entry): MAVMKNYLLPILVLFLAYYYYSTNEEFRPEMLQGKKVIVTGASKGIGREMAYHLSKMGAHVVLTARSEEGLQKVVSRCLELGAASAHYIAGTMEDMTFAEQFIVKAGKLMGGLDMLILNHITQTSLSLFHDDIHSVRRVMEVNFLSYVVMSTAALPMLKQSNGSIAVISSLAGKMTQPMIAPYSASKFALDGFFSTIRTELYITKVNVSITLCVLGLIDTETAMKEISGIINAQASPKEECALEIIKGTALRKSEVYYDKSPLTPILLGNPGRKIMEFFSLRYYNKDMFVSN
How it was run: (§1)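 Full-length human or mouse 11β-HSD1 cDNA in pcDNA3, stably expressed in HEK-293 cells selected with 700 μg/mL G418; microsomal fraction used as enzyme. Microsomes incubated with NADPH and [3H]cortisone; [3H]cortisol product captured by monoclonal antibody on protein A-coated SPA beads. Glycyrrhizinic acid positive control. IC50 as mean ± SD, n = 3.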

[4] = target: 11-beta-hydroxysteroid dehydrogenase 1 (Homo sapiens, UniProt P28845); test: Inhibition of human 11beta-HSD1 expressed in human HEK293 cells assessed as conversion of [3H]cortisone to [3H]cortisol by scintillation proximity assay; type: cell-based; how it was run: as §1
Chain of 11-beta-hydroxysteroid dehydrogenase 1 (Homo sapiens, UniProt P28845) (P28845 whole entry): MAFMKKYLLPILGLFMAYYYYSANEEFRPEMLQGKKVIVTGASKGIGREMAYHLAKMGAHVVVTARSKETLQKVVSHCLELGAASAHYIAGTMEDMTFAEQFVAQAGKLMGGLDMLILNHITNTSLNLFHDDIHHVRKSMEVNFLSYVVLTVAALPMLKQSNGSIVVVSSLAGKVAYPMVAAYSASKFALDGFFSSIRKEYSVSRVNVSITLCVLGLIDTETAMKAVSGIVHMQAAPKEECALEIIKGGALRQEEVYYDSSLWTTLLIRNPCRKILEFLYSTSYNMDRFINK

C/C(=N/O)C(=O)N[C@H](C(=O)N1CC[C@@H]2Oc3ccc(cc3)/C=C\NC(=O)[C@H](Cc3ccccc3)NC(=O)[C@H]21)C(C)C
Activity [1]: inactive
Activity [2]: inactive

CN[C@@H](C)C(=O)N[C@H](C(=O)N1CC[C@@H]2Oc3ccc(cc3)/C=C\NC(=O)[C@H](Cc3ccccc3)NC(=O)[C@H]21)C(C)C
Activity [1]: inactive
Activity [2]: inactive

CC(C)[C@H](NC(=O)[C@@H](C)[N+](C)(C)[O-])C(=O)N1CC[C@@H]2Oc3ccc(cc3)/C=C\NC(=O)[C@H](Cc3ccccc3)NC(=O)[C@H]21
Activity [1]: inactive
Activity [2]: inactive

CC1(C)[C@@H](O[C@H]2O[C@H](C(=O)O)[C@@H](O)[C@H](O)[C@H]2O[C@@H]2O[C@H](C(=O)O)[C@@H](O)[C@H](O)[C@H]2O)CC[C@]2(C)[C@H]3C(=O)C=C4[C@@H]5C[C@@](C)(C(=O)O)CC[C@]5(C)CC[C@@]4(C)[C@]3(C)CC[C@@H]12 [GLYCYRRHIZIN]
IC50 [3]: 0.0295 µM
IC50 [4]: 0.0186 µM

CC(C)[C@H](NC(=O)[C@H](C)[N+](C)(C)[O-])C(=O)N1CC[C@@H]2Oc3ccc(cc3)/C=C\NC(=O)[C@H](Cc3ccccc3)NC(=O)[C@H]21
Activity [1]: inactive
Activity [2]: inactive

CC(C)[C@H](NC(=O)C(C)N(C)C=O)C(=O)N1CC[C@@H]2Oc3ccc(cc3)/C=C\NC(=O)[C@H](Cc3ccccc3)NC(=O)[C@H]21 (stereo not given in full)
Activity [1]: inactive
Activity [2]: inactive

CC(C)[C@H](NC(=O)[C@H](C)N(C)C)C(=O)N1CC[C@@H]2Oc3ccc(cc3)/C=C\NC(=O)[C@H](Cc3ccccc3)NC(=O)[C@H]21 [MAURITINE A]
IC50 [3]: 54.2 µM
Activity [1]: inactive
Activity [2]: inactive
IC50 [4]: 90.3 µM

CC(C)[C@@H](C(=O)N1CC[C@@H]2Oc3ccc(cc3)/C=C\NC(=O)[C@H](Cc3ccccc3)NC(=O)[C@H]21)N1CN(C)[C@@H](C)C1=O
Activity [1]: inactive
Activity [2]: inactive

CC(C)[C@H](NC(=O)[C@@H](C)N(C)C)C(=O)N1CC[C@@H]2Oc3ccc(cc3)/C=C\NC(=O)[C@H](Cc3ccccc3)NC(=O)[C@H]21
Activity [1]: inactive
Activity [2]: inactive
